# Laboratory results: ChEMBL document CHEMBL4689842, “EUbOPEN Chemogenomics Library wave 1” (2021)
# “And” between values parts separate entries of the source, which are not always exact repeats. Equal entries are not always repeated.
# Legend:
# Fibroblast = test: Multiplex assay against human fibroblast; format: toxicity, cell-based; conditions: 10 µM, compound concentration 10 uM
# Outline: (§1)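 Live cells were stained at seeding with Hoechst33342, BioTracker Green Microtubule Cytoskeleton Dye, MitoTracker Red and Annexin V Alexa Fluor 680. Following compound addition, they were imaged on a CQ1 microscope at 37°C and 5% CO2 and gated by CellPathfinder machine learning into Hoechst high-intensity objects or normal cells, with normal cells split into healthy, pyknosed or fragmented nuclei and pyknosed cells into mitotic or apoptotic. Tubulin, mitochondrial-mass and membrane-permeability phenotypes are per cents of healthy-nucleus cells.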
# HEK-293T = test: Multiplex assay against HEK293T; format: toxicity, cell-based; conditions: human, 10 µM, compound concentration 10 uM; outline: as §1;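 as to Population Tubulin-Different-Phenotype (%): share of the cells with healthy nuclei that show this phenotype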
structure (smiles),measurement,setting,value
Cc1c(Oc2ccc(F)cc2)c(OC(C)C)nn1-c1ccc(C2CC2)cn1 [IPP/CNRS-A019],Population Apoptotic (%),"Fibroblast; 12 h, replicate 1",78% and 77%
same,Population Fragmented Nuclei (%),"Fibroblast; 12 h, replicate 1",26% and 22%
same,Population Healthy Nuclei (%),"Fibroblast; 12 h, replicate 1",58% and 60%
same,Population Hoechst High Intensity Objects (%),"Fibroblast; 12 h, replicate 1",12% and 13%
same,Population Membrane Permeable-Phenotype (%),"Fibroblast; 12 h, replicate 1",5%
same,Population Mitochondria Different-Phenotype (%),"Fibroblast; 12 h, replicate 1",3% and 6%
same,Population Mitotic Cells (%),"Fibroblast; 12 h, replicate 1",21% and 22%
same,Population Normal (%),"Fibroblast; 12 h, replicate 1",87% and 86%
same,Population Pyknosed Nuclei (%),"Fibroblast; 12 h, replicate 1",15% and 18%
same,Population Tubulin-Different-Phenotype (%),"Fibroblast; 12 h, replicate 1",9% and 4%
same,Total Cell Count,"Fibroblast; 12 h, replicate 1",308 and 230
same,Population Fragmented Nuclei (%),"Fibroblast; 12 h, replicate 2",33% and 67%
same,Population Healthy Nuclei (%),"Fibroblast; 12 h, replicate 2",49% and 28%
same,Population Hoechst High Intensity Objects (%),"Fibroblast; 12 h, replicate 2",38% and 40%
same,Population Mitochondria Different-Phenotype (%),"Fibroblast; 12 h, replicate 2",19% and 42%
same,Population Normal (%),"Fibroblast; 12 h, replicate 2",61% and 59%
same,Total Cell Count,"Fibroblast; 12 h, replicate 2",103 and 83
same,Population Apoptotic (%),"Fibroblast; 24 h, replicate 1",69% and 48%
same,Population Fragmented Nuclei (%),"Fibroblast; 24 h, replicate 1",22% and 21%
same,Population Healthy Nuclei (%),"Fibroblast; 24 h, replicate 1",62% and 63%
same,Population Hoechst High Intensity Objects (%),"Fibroblast; 24 h, replicate 1",16% and 19%
same,Population Membrane Permeable-Phenotype (%),"Fibroblast; 24 h, replicate 1",5% and 4%
same,Population Mitochondria Different-Phenotype (%),"Fibroblast; 24 h, replicate 1",7%
same,Population Mitotic Cells (%),"Fibroblast; 24 h, replicate 1",30% and 51%
same,Population Normal (%),"Fibroblast; 24 h, replicate 1",83% and 80%
same,Population Pyknosed Nuclei (%),"Fibroblast; 24 h, replicate 1",14% and 15%
same,Population Tubulin-Different-Phenotype (%),"Fibroblast; 24 h, replicate 1",9% and 4%
same,Total Cell Count,"Fibroblast; 24 h, replicate 1",321 and 238
same,Population Fragmented Nuclei (%),"Fibroblast; 24 h, replicate 2",44% and 63%
same,Population Healthy Nuclei (%),"Fibroblast; 24 h, replicate 2",46% and 34%
same,Population Hoechst High Intensity Objects (%),"Fibroblast; 24 h, replicate 2",38%
same,Population Membrane Permeable-Phenotype (%),"Fibroblast; 24 h, replicate 2",10% and 0%
same,Population Normal (%),"Fibroblast; 24 h, replicate 2",61%
same,Total Cell Count,"Fibroblast; 24 h, replicate 2",103 and 84
same,Population Apoptotic (%),"HEK-293T; 12 h, replicate 1",12% and 19%
same,Population Fragmented Nuclei (%),"HEK-293T; 12 h, replicate 1",13% and 11%
same,Population Healthy Nuclei (%),"HEK-293T; 12 h, replicate 1",69% and 68%
same,Population Hoechst High Intensity Objects (%),"HEK-293T; 12 h, replicate 1",8% and 10%
same,Population Membrane Permeable-Phenotype (%),"HEK-293T; 12 h, replicate 1",5% and 3%
same,Population Mitochondria Different-Phenotype (%),"HEK-293T; 12 h, replicate 1",7% and 5%
same,Population Mitotic Cells (%),"HEK-293T; 12 h, replicate 1",87% and 80%
same,Population Normal (%),"HEK-293T; 12 h, replicate 1",91% and 89%
same,Population Pyknosed Nuclei (%),"HEK-293T; 12 h, replicate 1",17% and 19%
same,Population Tubulin-Different-Phenotype (%),"HEK-293T; 12 h, replicate 1",7% and 3%
same,Total Cell Count,"HEK-293T; 12 h, replicate 1",607 and 515
same,Population Apoptotic (%),"HEK-293T; 12 h, replicate 2",15% and 18%
same,Population Fragmented Nuclei (%),"HEK-293T; 12 h, replicate 2",7% and 9%
same,Population Healthy Nuclei (%),"HEK-293T; 12 h, replicate 2",89% and 86%
same,Population Hoechst High Intensity Objects (%),"HEK-293T; 12 h, replicate 2",2% and 1%
same,Population Membrane Permeable-Phenotype (%),"HEK-293T; 12 h, replicate 2",4% and 1%
same,Population Mitochondria Different-Phenotype (%),"HEK-293T; 12 h, replicate 2",17%
same,Population Mitotic Cells (%),"HEK-293T; 12 h, replicate 2",84% and 81%
same,Population Normal (%),"HEK-293T; 12 h, replicate 2",97% and 98%
same,Population Pyknosed Nuclei (%),"HEK-293T; 12 h, replicate 2",2% and 3%
same,Total Cell Count,"HEK-293T; 12 h, replicate 2",1658 and 1670
same,Population Apoptotic (%),"HEK-293T; 24 h, replicate 1",28% and 16%
same,Population Fragmented Nuclei (%),"HEK-293T; 24 h, replicate 1",12% and 14%
same,Population Healthy Nuclei (%),"HEK-293T; 24 h, replicate 1",77%
same,Population Hoechst High Intensity Objects (%),"HEK-293T; 24 h, replicate 1",6%
same,Population Membrane Permeable-Phenotype (%),"HEK-293T; 24 h, replicate 1",10%
same,Population Mitochondria Different-Phenotype (%),"HEK-293T; 24 h, replicate 1",4% and 8%
same,Population Mitotic Cells (%),"HEK-293T; 24 h, replicate 1",71% and 83%
same,Population Normal (%),"HEK-293T; 24 h, replicate 1",93%
same,Population Pyknosed Nuclei (%),"HEK-293T; 24 h, replicate 1",10% and 7%
same,Population Tubulin-Different-Phenotype (%),"HEK-293T; 24 h, replicate 1",6% and 9%
same,Total Cell Count,"HEK-293T; 24 h, replicate 1",595 and 667
same,Population Apoptotic (%),"HEK-293T; 24 h, replicate 2",9% and 6%
same,Population Fragmented Nuclei (%),"HEK-293T; 24 h, replicate 2",19% and 8%
same,Population Healthy Nuclei (%),"HEK-293T; 24 h, replicate 2",78% and 89%
